Laboratory results as given in ChEMBL document CHEMBL1123358, “Design and synthesis of sodium (beta R*, gamma S*)-4-[[3-(4-acetyl-3-hydroxy-2-propylphenoxy)propyl] thio]-gamma-hydroxy-beta-methylbenzenebutanoate: a novel, selective, and orally active receptor antagonist of leukotriene D4” (J Med Chem, 1986).

Key:
Cavia porcellus [1] = experiment: In vivo activity against bronchoconstrictions induced by LTD4 (0.2 ug/kg, iv) in anesthetized guinea pig following id administration of compound; type: functional
Procedure, shortened: (§1)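 Anesthetized, artificially ventilated guinea pigs received a single intraduodenal dose, then iv LTD₄ (0.2 μg/kg) bronchoconstriction challenge. Effective dose is the minimum dose giving more than 50% inhibition of bronchoconstriction within 50 min after dosing, with the number of experiments in parentheses.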

Cavia porcellus [2] = experiment: In vivo activity against bronchoconstrictions induced by LTD4 (0.2 ug/kg, iv) in anesthetized guinea pig following iv administration of compound; type: functional
Procedure, shortened: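 Artificially ventilated, anesthetized guinea pigs were challenged with LTD₄ 0.2 μg/kg iv. Drug was given iv in cumulative doses, 5 min before each successive LTD₄ challenge. ED₅₀ is from one to two determinations, or mean ± SEM where repeated, with n in parentheses.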

Cavia porcellus [3] = species: Cavia porcellus; experiment: In vitro inhibition of responses induced by LTD4 in Isolated terminal guinea pig ileum segments at 0.1 ug/mL; type: functional
Procedure, shortened: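 Terminal ileum segments (2.5 cm) in aerated Krebs-bicarbonate with atropine (10⁻⁶ M) and timolol maleate (0.5 μg/mL), held under 1 g passive force. After equilibration, submaximal control contractions to LTD₄ (0.3 ng/mL) were recorded. Test substance was given for 30 s, then the control LTD₄ concentration was re-added and tension was measured. Percent inhibition is at 0.1 μg/mL, mean ± SEM of three determinations.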

[4] = target: T1, Cysteinyl leukotriene receptor 1 (Cavia porcellus, UniProt Q2NNR5); experiment: Compound was tested for inhibition of radioligand [3H]LTC4 binding to Cysteinyl leukotriene D4 receptor in guinea pig lung membranes; type: cell membranes, Membrane
T1 sequence (Q2NNR5 whole entry): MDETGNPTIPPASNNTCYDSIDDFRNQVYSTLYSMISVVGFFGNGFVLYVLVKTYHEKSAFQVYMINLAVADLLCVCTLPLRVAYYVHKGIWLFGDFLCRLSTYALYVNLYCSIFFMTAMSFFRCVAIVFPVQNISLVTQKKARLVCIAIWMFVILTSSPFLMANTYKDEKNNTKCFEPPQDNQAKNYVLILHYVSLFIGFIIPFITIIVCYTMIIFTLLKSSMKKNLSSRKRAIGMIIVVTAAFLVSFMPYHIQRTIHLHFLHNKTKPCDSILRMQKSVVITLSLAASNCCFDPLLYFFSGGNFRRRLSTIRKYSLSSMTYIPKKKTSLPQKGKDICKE

[5] = target: T1, Cysteinyl leukotriene receptor 1; experiment: Compound was tested for inhibition of radioligand [3H]LTD4 binding to Cysteinyl leukotriene D4 receptor in guinea pig lung membranes; type: cell membranes, Membrane
Cavia porcellus [6] = experiment: In vivo activity against bronchoconstrictions induced by LTD4 (0.2 ug/kg, iv) in anesthetized guinea pig administered intraduodenally at 5 mg/kg concentration of compound; type: functional; settings: route intraduodenal; procedure, shortened: as §1

Row | Compound | ED (Cavia porcellus [1]) | ED50 (Cavia porcellus [2]) | inhibition at 0.1 µg/mL (Cavia porcellus [3]) | Ki [4] | Ki [5] | inhibition in vivo at 5 mg/kg (Cavia porcellus [6])
1 | CCCc1c(OCCCOc2ccc(C(=O)CCC(=O)O)cc2)ccc(C(C)=O)c1O | 5 mg/kg | 1.1 mg/kg | 49% |  |  | 
2 | CCCc1c(OCCCSc2ccc(CC(=O)O)cc2)ccc(C(C)=O)c1O | 10 mg/kg | 1.3 mg/kg | 65% |  |  | 
3 | CCCc1c(OCCCSc2ccc(C(O)C(C)CC(=O)[O-])cc2)ccc(C(C)=O)c1O.[Na+] (centres undefined) | >10 mg/kg | 1.5 mg/kg | 62% |  |  | 
4 | CCCc1c(OCCCOc2ccc(C(=O)CCC(=O)O)cc2C)ccc(C(C)=O)c1O | >10 mg/kg |  | 53% |  |  | 
5 | CCCc1c(OCCCOc2ccc(C(=O)CCC(=O)O)cc2F)ccc(C(C)=O)c1O | 10 mg/kg | 1 mg/kg | 81% |  |  | 
6 | CCCc1c(OCCCSc2ccc(C(=O)CCc3nnn[nH]3)cc2)ccc(C(C)=O)c1O | >10 mg/kg | 0.6 mg/kg | 63% |  |  | 
7 | CCCc1cc(C(=O)CCC(=O)O)ccc1SCCCOc1ccc(C(C)=O)c(O)c1CCC | 10 mg/kg | 0.2 mg/kg | 37% |  |  | 
8 | CCCc1c(OCCCSc2ccc(C(O)CCC(=O)O)cc2)ccc(C(C)=O)c1O (centres undefined) | 10 mg/kg | 0.5 mg/kg | 65% |  |  | 
9 | CCCc1c(OCCCSc2ccc(C(=O)CCC(=O)O)cc2F)ccc(C(C)=O)c1O | 10 mg/kg | 1.1 mg/kg | 82% |  |  | 
10 | CCCc1c(OCCCSc2ccc(C(O)C(C)(C)CC(=O)[O-])cc2)ccc(C(C)=O)c1O.[Na+] (centres undefined) | 5 mg/kg | 0.5 mg/kg | 45% |  |  | 
11 | CCCc1c(OCCCSc2ccc(C(O)[C@@H](C)CC(=O)[O-])cc2)ccc(C(C)=O)c1O.[Na+] (some centres undefined) | 5 mg/kg | 0.26 mg/kg | 73% | 8.6 µM | 0.4 µM | > 50%
12 | CCCc1c(OCC(O)CSc2ccc(C(=O)CCC(=O)O)cc2F)ccc(C(C)=O)c1O (centres undefined) | >10 mg/kg | 0.9 mg/kg | 32% |  |  | 
13 | CCCc1c(OCCCSc2ccc(C(=O)CCC(=O)O)cc2)ccc(C(C)=O)c1O | 10 mg/kg | 1.1 mg/kg | 63% |  |  | 
14 | CCCc1c(OCC(O)COc2ccc3c(=O)cc(C(=O)O)oc3c2CCC)ccc(C(C)=O)c1O (centres undefined) [FPL-55712] | >10 mg/kg | 0.1 mg/kg | 83% |  |  | 
